Tests used:
[1] = target: Phosphodiesterases; PDE5 & PDE6 (Homo sapiens) (UniProt O76074+Q13956+P18545+P35913+O43924+P16499+P51160); experiment: Relative binding to Phosphodiesterase 6 and Phosphodiesterase 5, ratio of IC50; format: protein assay
[2] = target: T1, cGMP-specific 3',5'-cyclic phosphodiesterase (Homo sapiens, UniProt O76074); experiment: Inhibition of human phosphodiesterase 5
[3] = target: Phosphodiesterase, PDE1/PDE5 (Homo sapiens) (UniProt O76074+P54750+Q01064+Q14123); experiment: Relative binding to Phosphodiesterase 1 and Phosphodiesterase 5, ratio of IC50; format: protein assay
[4] = target: T1, cGMP-specific 3',5'-cyclic phosphodiesterase; experiment: Percentage inhibition of human phosphodiesterase 5 at 100 nM
[5] = target: High affinity cGMP-specific 3',5'-cyclic phosphodiesterase 9A (Homo sapiens, UniProt O76083); experiment: Inhibition of Phosphodiesterase 9
[6] = Inhibitory concentration against human phosphodiesterase 8 activity
Method in brief: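 Scintillation proximity assay using a cAMP-PDE SPA kit, with 0.05 μM cAMP as substrate.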

Phosphodiesterase 1 = Phosphodiesterase 1 (Homo sapiens, UniProt P54750+Q01064+Q14123); experiment: Inhibition of human phosphodiesterase 1; format: protein assay
Phosphodiesterase 7 = Phosphodiesterase 7 (Homo sapiens, UniProt Q13946+Q9NP56); experiment: Inhibition of human phosphodiesterase 7; format: protein assay
[7] = target: cGMP-dependent 3',5'-cyclic phosphodiesterase (Homo sapiens, UniProt O00408); experiment: Inhibition of human phosphodiesterase 2
[8] = target: cAMP and cAMP-inhibited cGMP 3',5'-cyclic phosphodiesterase 10A (Homo sapiens, UniProt Q9Y233); experiment: Inhibitory concentration against human phosphodiesterase 10
Phosphodiesterase 3 = Phosphodiesterase 3 (Homo sapiens, UniProt Q14432+Q13370); experiment: Inhibition of human phosphodiesterase 3; format: protein assay
[9] = target: Dual 3',5'-cyclic-AMP and -GMP phosphodiesterase 11A (Homo sapiens, UniProt Q9HCR9); experiment: Inhibition of human phosphodiesterase 11
Phosphodiesterase 4 = Phosphodiesterase 4 (Homo sapiens, UniProt P27815+Q08499+Q07343+Q08493); experiment: Inhibition of human phosphodiesterase 4; format: protein assay
Phosphodiesterase 6 = experiment: Inhibition of human phosphodiesterase 6; format: protein assay

cAMP and cAMP-inhibited cGMP 3',5'-cyclic phosphodiesterase 10A, sequence (Q9Y233 whole entry): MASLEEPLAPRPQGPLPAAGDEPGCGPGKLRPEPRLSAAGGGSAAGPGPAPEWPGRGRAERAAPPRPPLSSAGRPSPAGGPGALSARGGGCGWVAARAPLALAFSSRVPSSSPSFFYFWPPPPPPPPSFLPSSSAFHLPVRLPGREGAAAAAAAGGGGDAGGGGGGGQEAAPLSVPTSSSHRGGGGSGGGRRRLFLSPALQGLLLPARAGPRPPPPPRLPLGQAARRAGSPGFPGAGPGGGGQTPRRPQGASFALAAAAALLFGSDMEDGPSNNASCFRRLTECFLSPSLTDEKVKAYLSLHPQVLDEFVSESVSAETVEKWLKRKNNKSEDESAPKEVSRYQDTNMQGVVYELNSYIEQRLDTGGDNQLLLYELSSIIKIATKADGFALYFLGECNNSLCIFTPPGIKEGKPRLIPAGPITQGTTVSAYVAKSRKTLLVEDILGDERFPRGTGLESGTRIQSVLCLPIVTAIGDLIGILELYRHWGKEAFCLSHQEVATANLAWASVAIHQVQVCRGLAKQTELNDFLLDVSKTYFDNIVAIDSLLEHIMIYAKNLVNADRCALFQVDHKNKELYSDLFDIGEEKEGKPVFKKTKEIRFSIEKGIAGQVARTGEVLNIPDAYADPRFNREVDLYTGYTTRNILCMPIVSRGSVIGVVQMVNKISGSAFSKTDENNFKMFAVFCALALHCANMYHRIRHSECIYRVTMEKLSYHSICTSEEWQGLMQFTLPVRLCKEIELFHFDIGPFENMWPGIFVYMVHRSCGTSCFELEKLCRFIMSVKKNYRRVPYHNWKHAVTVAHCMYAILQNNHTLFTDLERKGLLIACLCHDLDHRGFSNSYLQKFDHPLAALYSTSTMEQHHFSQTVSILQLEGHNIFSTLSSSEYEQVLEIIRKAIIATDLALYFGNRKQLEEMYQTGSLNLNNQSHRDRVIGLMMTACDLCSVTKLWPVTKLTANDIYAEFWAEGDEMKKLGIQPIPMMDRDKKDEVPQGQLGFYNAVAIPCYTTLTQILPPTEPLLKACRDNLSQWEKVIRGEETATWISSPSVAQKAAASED
cGMP-dependent 3',5'-cyclic phosphodiesterase, sequence (O00408 whole entry): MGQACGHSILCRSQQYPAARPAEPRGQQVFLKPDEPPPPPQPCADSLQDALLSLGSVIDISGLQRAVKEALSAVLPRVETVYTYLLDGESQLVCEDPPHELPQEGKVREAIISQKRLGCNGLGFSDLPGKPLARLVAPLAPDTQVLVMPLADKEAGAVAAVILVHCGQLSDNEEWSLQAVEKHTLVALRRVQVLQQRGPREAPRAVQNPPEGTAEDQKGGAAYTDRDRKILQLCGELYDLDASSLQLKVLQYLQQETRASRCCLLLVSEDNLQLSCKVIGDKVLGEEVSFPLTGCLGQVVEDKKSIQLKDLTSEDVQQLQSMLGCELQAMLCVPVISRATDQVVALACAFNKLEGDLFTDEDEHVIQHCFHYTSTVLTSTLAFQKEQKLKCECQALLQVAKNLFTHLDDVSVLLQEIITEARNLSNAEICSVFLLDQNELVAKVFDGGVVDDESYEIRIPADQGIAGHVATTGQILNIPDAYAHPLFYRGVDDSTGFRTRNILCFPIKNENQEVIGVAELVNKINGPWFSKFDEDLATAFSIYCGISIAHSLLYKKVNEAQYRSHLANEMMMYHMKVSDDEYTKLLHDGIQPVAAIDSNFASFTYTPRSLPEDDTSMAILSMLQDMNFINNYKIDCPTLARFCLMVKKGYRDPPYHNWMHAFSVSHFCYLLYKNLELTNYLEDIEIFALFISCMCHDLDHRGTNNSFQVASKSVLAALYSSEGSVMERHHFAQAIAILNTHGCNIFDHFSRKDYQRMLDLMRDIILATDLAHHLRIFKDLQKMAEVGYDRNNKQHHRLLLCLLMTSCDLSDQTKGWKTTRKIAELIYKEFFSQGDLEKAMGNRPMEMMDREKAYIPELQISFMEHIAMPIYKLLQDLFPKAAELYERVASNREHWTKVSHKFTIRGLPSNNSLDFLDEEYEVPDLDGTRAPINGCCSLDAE
Dual 3',5'-cyclic-AMP and -GMP phosphodiesterase 11A, sequence (Q9HCR9 whole entry): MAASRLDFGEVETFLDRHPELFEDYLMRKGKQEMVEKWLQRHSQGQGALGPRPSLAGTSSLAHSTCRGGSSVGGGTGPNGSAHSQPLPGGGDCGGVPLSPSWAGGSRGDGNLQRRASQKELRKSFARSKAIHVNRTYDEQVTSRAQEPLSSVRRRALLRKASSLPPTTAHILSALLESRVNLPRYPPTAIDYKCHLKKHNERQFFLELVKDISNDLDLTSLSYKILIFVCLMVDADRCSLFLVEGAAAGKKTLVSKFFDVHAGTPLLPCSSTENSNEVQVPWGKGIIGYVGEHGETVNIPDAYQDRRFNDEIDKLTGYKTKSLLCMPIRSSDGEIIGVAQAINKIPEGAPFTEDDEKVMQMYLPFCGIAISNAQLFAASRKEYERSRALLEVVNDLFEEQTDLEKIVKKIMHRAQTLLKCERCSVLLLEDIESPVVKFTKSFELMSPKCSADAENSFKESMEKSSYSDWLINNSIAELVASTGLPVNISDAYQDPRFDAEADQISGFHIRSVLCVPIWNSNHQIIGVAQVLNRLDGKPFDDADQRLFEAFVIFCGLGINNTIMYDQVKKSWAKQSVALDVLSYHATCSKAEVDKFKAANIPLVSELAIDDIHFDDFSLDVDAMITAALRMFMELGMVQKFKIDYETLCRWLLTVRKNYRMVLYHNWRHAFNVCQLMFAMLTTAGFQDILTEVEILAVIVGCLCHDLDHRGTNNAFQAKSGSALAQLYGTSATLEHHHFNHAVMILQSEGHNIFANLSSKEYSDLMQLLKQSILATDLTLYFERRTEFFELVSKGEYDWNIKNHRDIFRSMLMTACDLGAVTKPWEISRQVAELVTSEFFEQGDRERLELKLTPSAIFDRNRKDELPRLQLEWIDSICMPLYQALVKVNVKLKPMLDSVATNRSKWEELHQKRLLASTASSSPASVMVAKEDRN
High affinity cGMP-specific 3',5'-cyclic phosphodiesterase 9A, sequence (O76083 whole entry): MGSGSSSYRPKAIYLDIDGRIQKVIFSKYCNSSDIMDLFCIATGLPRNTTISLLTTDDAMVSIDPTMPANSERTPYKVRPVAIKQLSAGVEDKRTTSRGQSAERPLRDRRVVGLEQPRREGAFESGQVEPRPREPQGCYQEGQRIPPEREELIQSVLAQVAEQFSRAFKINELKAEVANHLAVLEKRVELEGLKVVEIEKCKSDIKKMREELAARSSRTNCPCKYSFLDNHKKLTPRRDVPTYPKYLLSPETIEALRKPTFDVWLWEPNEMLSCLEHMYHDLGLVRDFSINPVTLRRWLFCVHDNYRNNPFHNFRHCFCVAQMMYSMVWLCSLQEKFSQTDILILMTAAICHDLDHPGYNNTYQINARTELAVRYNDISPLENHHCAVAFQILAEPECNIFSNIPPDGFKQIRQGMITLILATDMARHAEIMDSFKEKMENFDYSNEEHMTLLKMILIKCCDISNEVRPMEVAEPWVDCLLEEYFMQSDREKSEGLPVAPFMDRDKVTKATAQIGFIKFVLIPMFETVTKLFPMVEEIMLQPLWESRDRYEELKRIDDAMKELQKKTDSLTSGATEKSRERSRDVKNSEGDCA

| Ratio [1] | IC50 [2] [nM] | Compound | further results |
| --- | --- | --- | --- |
| 1.8 | 130 | CCN1C(=O)c2c(nc(Cc3ccccc3)n2Cc2ccc(OC)cc2)N2C[C@@H](Cc3ccccc3)N=C12 |  |
| 1.7 | 14 | CCN1C(=O)c2c(nc(C#Cc3ccccc3)n2Cc2ccc(OC)cc2)N2C[C@@H](Cc3ccccc3)N=C12 |  |
| 2.3 | 100 | CN1C(=O)c2[nH]c(Cc3ccccc3)nc2N2C[C@@H](Cc3ccccc3)N=C12 | Ratio [3]: 11 |
| 7.4 | 29 | CCN1C(=O)c2c(nc(Cc3ccccc3)n2Cc2ccc(O)cc2)N2C[C@@H](Cc3ccccc3)N=C12 |  |
|  |  | CC(C)N1C(=O)c2nc(Cc3ccccc3)n(Cc3ccccc3)c2N2C[C@@H](Cc3ccccc3)N=C21 | inhibition [4]: 13% |
| 5 | 200 | CCN1C(=O)c2ncn(Cc3ccccc3)c2N2C[C@@H](Cc3ccccc3)N=C12 |  |
|  |  | CN1CC(=O)N2[C@H](c3ccc4c(c3)OCO4)c3[nH]c4ccccc4c3C[C@@H]2C1=O | IC50 [5]: > 10000 nM; IC50 [6]: > 10000 nM; IC50 (Phosphodiesterase 1): > 10000 nM; IC50 (Phosphodiesterase 7): > 10000 nM; IC50 [7]: > 10000 nM; IC50 [8]: > 10000 nM; IC50 (Phosphodiesterase 3): > 10000 nM |
|  |  | C=CCN1C(=O)c2nc(Cc3ccccc3)n(Cc3ccccc3)c2N2C[C@@H](Cc3ccccc3)N=C12 | inhibition [4]: 17% |
|  |  | CC[C@@H]1CN2C(=N1)N(CC)C(=O)c1nc(Cc3ccccc3)n(Cc3ccccc3)c12 | inhibition [4]: 4% |
| 15 |  | CCN1C(=O)c2nc(C#Cc3ccccc3)n(Cc3ccccc3)c2N2C[C@@H](Cc3ccccc3)N=C12 | Ratio [3]: > 303 |
|  |  | CN1C(=O)c2nc(Cc3ccccc3)n(Cc3ccccc3)c2N2C[C@@H](Cc3ccccc3)N=C12 | inhibition [4]: 6% |
| 7.5 | 38 | CCN1C(=O)c2nc(Cc3ccccc3)n(Cc3ccc(OC)cc3)c2N2C[C@@H](Cc3ccccc3)N=C12 |  |
|  |  | O=C1c2nc(Cc3ccccc3)[nH]c2N2C[C@@H](Cc3ccccc3)N=C2N1C1CC1 | inhibition [4]: 21% |
| 0.7 | 60 | CCC[C@@H]1CN2C(=N1)N(CC)C(=O)c1[nH]c(Cc3ccccc3)nc12 | Ratio [3]: > 167 |
| 7.4 | 74 | CCN1C(=O)c2nc(CCc3ccccc3)n(Cc3ccccc3)c2N2C[C@@H](Cc3ccccc3)N=C12 |  |
| 7.3 | 60 | CCN1C(=O)c2nc(Cl)n(Cc3ccccc3)c2N2C[C@@H](Cc3ccccc3)N=C12 |  |
|  |  | CCN1C(=O)c2c(nc(I)n2Cc2ccccc2)N2C[C@@H](Cc3ccccc3)N=C12 | inhibition [4]: 32% |
| 4.5 | 145 | CCN1C(=O)c2nc(Br)n(Cc3ccccc3)c2N2C[C@@H](Cc3ccccc3)N=C12 |  |
| 1 | 28 | CCN1C(=O)c2[nH]c(Cc3ccccc3)nc2N2C[C@@H](C(C)C)N=C12 | Ratio [3]: 59 |
| 93.9 | 3.3 | CCN1C(=O)c2c(nc(I)n2Cc2ccc(O)cc2)N2C[C@@H](Cc3ccccc3)N=C12 |  |
| 4 | 22 | CC(C)N1C(=O)c2[nH]c(Cc3ccccc3)nc2N2C[C@@H](Cc3ccccc3)N=C21 |  |
|  |  | CCCN1C(=O)c2[nH]c(Cc3ccccc3)nc2N2C[C@@H](Cc3ccccc3)N=C12 | inhibition [4]: 25% |
|  |  | CCCc1nn(C)c2c(=O)[nH]c(-c3cc(S(=O)(=O)N4CCN(C)CC4)ccc3OCC)nc12 | IC50 [6]: > 10000 nM |
| 7.9 | 28 | CCN1C(=O)c2nc(Cc3ccccc3)n(Cc3ccc(O)cc3)c2N2C[C@@H](Cc3ccccc3)N=C12 |  |

| Ratio [1] | IC50 [2] [nM] | Compound | further results |
| --- | --- | --- | --- |
|  |  | O=C1c2nc(Cc3ccccc3)n(Cc3ccccc3)c2N2C[C@@H](Cc3ccccc3)N=C2N1CC(F)(F)F | inhibition [4]: 7% |
| 4.8 |  | CCN1C(=O)c2c(nc(Br)n2Cc2ccc(OC)cc2)N2C[C@@H](Cc3ccccc3)N=C12 |  |
|  |  | CN1C(=O)c2[nH]c(Cc3ccccc3)nc2N2C1=N[C@@H]1CCC[C@@H]12 | Ratio [3]: 1.3 |
|  |  | CCN1C(=O)c2c(nc(Cc3ccccc3)n2Cc2ccccc2)N2C[C@@H](Cc3ccccc3)N=C12 | inhibition [4]: 23% |
| 72 | 2.5 | CCN1C(=O)c2c(nc(Br)n2Cc2ccc(O)cc2)N2C[C@@H](Cc3ccccc3)N=C12 | IC50 [9]: 540 nM; IC50 [5]: > 10000 nM; IC50 [6]: > 10000 nM; IC50 (Phosphodiesterase 1): > 10000 nM; IC50 (Phosphodiesterase 7): > 10000 nM; IC50 (Phosphodiesterase 4): 1400 nM; IC50 [7]: > 10000 nM; Ratio [3]: > 4000; IC50 [8]: 2200 nM; IC50 (Phosphodiesterase 3): > 10000 nM; IC50 (Phosphodiesterase 6): 180 nM |
| 5.3 |  | CCN1C(=O)c2nc(Cc3ccccc3)n(Cc3ccccc3)c2N2C[C@@H](Cc3ccccc3)N=C12 | Ratio [3]: > 313 |
| 2.4 | 33 | CC[C@@H]1CN2C(=N1)N(CC)C(=O)c1[nH]c(Cc3ccccc3)nc12 | Ratio [3]: > 303 |
|  |  | Oc1nc2n(c3nc(Cc4ccccc4)nc1-3)C[C@@H](Cc1ccccc1)N2 | inhibition [4]: 22% |
|  |  | CON1C(=O)c2nc(Cc3ccccc3)n(Cc3ccccc3)c2N2C[C@@H](Cc3ccccc3)N=C12 | inhibition [4]: 17% |
|  |  | O=C1c2[nH]c(Cc3ccccc3)nc2N2C[C@@H](Cc3ccccc3)N=C2N1CC(F)(F)F | inhibition [4]: 34% |
| 4.5 | 20 | CCN1C(=O)c2nc(C#Cc3ccccc3)n(Cc3ccc(OC)cc3)c2N2C[C@@H](Cc3ccccc3)N=C12 |  |
| 51.3 | 7.8 | CCN1C(=O)c2nc(Br)n(Cc3ccc(O)cc3)c2N2C[C@@H](Cc3ccccc3)N=C12 | Ratio [3]: > 1590 |
| 40 | 15 | CCN1C(=O)c2c(nc(C)n2Cc2ccc(O)cc2)N2C[C@@H](Cc3ccccc3)N=C12 |  |
| 19.8 | 5.3 | CCN1C(=O)c2c(nc(C#Cc3ccccc3)n2Cc2ccc(O)cc2)N2C[C@@H](Cc3ccccc3)N=C12 |  |
| 1.8 |  | CCN1C(=O)c2[nH]c(Cc3ccccc3)nc2N2C[C@@H](Cc3ccccc3)N=C12 | Ratio [3]: > 2220 |
| 7.8 | 48 | CCN1C(=O)c2nc(Br)n(Cc3ccc(OC)cc3)c2N2C[C@@H](Cc3ccccc3)N=C12 |  |
| 1.3 | 40 | CCN1C(=O)c2nc(Cc3ccccc3)n(Cc3ccccc3)c2N2C[C@@H](c3ccccc3)N=C12 |  |
| 3.6 | 40 | CCN1C(=O)c2c(nc(C#Cc3ccccc3)n2Cc2ccccc2)N2C[C@@H](Cc3ccccc3)N=C12 |  |
|  | 19 | CCN1C(=O)c2[nH]c(Cc3ccccc3)nc2N2C1=N[C@@H]1CCC[C@@H]12 | Ratio [3]: 342 |
| 93.5 | 2.3 | CCN1C(=O)c2c(nc(Cl)n2Cc2ccc(O)cc2)N2C[C@@H](Cc3ccccc3)N=C12 | Ratio [3]: > 4350 |
| 4.9 | 35 | CCC[C@@H]1CN2C(=N1)N(CC)C(=O)c1nc(Cc3ccccc3)n(Cc3ccccc3)c12 | Ratio [3]: > 286 |
| 23 | 6.5 | CCN1C(=O)c2nc(C#Cc3ccccc3)n(Cc3ccc(O)cc3)c2N2C[C@@H](Cc3ccccc3)N=C12 | Ratio [3]: > 1540 |
|  |  | CCCc1nc(C)c2c(=O)nc(-c3cc(S(=O)(=O)N4CCN(CC)CC4)ccc3OCC)[nH]n12 | IC50 [9]: 130 nM; IC50 [6]: > 10000 nM; IC50 [7]: > 10000 nM; IC50 [8]: 790 nM |
|  |  | O=C1c2nc(Cc3ccccc3)n(Cc3ccccc3)c2N2C[C@@H](Cc3ccccc3)N=C2N1C1CC1 | inhibition [4]: 12% |
